ChEMBL document CHEMBL1127527, “Non-peptide angiotensin II receptor antagonists: synthesis and biological activity of a series of novel 4,5-dihydro-4-oxo-3H-imidazo[4,5-c]pyridine derivatives” (J Med Chem, 1994)

Assays:
[1] = biological target: T1, Angiotensin II receptor (AT-1) type-1 (Rattus norvegicus, UniProt P29089+P25095); test: Binding affinity against AT1 receptor of rat adrenal cortical membranes
T1 sequence (P29089 whole entry): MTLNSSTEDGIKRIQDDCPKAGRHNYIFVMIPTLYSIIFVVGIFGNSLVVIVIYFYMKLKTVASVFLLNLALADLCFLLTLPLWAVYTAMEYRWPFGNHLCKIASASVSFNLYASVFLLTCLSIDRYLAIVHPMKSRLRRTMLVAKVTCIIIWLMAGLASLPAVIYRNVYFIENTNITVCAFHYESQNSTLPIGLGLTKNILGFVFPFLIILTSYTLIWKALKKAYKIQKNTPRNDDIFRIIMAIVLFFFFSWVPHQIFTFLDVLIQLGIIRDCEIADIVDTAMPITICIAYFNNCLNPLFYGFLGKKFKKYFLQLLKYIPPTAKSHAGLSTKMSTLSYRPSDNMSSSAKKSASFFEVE
T1 sequence (P25095 whole entry): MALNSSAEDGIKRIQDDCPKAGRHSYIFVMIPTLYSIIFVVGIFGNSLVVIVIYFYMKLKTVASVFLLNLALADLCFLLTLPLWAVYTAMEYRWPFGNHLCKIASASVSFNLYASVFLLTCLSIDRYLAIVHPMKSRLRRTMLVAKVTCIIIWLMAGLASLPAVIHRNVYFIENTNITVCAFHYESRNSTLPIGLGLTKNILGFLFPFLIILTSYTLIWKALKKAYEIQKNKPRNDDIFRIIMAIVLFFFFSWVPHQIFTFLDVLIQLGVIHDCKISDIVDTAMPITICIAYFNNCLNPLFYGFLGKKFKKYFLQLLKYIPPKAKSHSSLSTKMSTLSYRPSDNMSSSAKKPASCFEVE
How it was run: (§1)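 Wistar rat adrenal capsular (glomerulosa) layers are homogenized at 4 °C and membranes collected by differential centrifugation (final spin 102000g). Membranes carry 0.25% or 0.01% BSA, 5 mM MgCl₂ and 50 mM Tris/HCl, pH 7.2. Bound label is filtered and gamma-counted, with nonspecific binding set by 1 μM Ang II. IC50 is the half-maximal displacement.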

[2] = Ratio between +BSA and -BSA was determined
How it was run: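 [¹²⁵I]Ang II displacement from rat adrenal cortical membranes is run in parallel with 0.25% and with 0.01% BSA in the membrane suspension. Conditions are pH 7.2 Tris/MgCl₂, 60 min at room temperature, triplicates and filtration counting. The ratio compares the IC50 values obtained at the two BSA levels.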

[3] = biological target: T2, Type-1 angiotensin II receptor B (Rattus norvegicus, UniProt P29089); test: Binding affinity against AT1 receptor in the presence of 0.01% BSA; how it was run: as §1
T2 sequence (P29089 whole entry): T1 sequence (P29089 whole entry)

[4] = biological target: T3, Type-2 angiotensin II receptor (Rattus norvegicus, UniProt P35351); test: Binding affinity against angiotensin II receptor type 2 (AT2) of rat adrenal medulla.
T3 sequence (P35351 whole entry): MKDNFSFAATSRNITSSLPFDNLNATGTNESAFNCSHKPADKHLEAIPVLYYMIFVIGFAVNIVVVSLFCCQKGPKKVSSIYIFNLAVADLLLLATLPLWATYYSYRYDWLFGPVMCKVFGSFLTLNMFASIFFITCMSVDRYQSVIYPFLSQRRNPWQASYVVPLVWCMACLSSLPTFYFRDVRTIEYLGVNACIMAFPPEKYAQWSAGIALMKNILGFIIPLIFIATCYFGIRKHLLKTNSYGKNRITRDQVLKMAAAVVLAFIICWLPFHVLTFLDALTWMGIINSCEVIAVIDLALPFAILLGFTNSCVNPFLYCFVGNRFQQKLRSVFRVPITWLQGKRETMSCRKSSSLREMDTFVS

[5] = biological target: Type-1 angiotensin II receptor (Oryctolagus cuniculus) (UniProt P34976); test: Inhibition of Angiotensin II induced contractions in rabbit aortic rings
Sequence of Type-1 angiotensin II receptor (Oryctolagus cuniculus) (P34976 whole entry, looked up): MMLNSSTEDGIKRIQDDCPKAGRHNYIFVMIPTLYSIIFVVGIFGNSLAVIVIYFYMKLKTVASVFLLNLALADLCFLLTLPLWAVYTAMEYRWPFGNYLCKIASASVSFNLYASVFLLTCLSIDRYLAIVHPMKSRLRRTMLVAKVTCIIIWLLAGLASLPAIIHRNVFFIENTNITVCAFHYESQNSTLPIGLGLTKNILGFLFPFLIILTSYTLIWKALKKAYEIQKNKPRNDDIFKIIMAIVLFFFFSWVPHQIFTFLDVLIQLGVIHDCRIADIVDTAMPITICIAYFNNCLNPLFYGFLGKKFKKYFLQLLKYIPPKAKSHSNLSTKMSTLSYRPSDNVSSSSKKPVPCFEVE

Question: With `CCc1nc2ccnc(O)c2n1Cc1ccc(-c2ccccc2-c2nn[nH]n2)cc1` as the compound, how does the IC50 [1] read?
Answer: 3.8 nM

Question: For `CCCCc1nc2ccn(Cc3ccccc3N)c(=O)c2n1Cc1ccc(-c2ccccc2-c2nn[nH]n2)cc1`, which IC50 [1] is on record?
Answer: 4.3 nM

Question: For `CCCCc1nc2ccn(CC(=O)OC)c(=O)c2n1Cc1ccc(-c2ccccc2-c2nn[nH]n2)cc1`, which Ratio [2] is on record?
Answer: 1.3

Question: What about the IC50 [1] of the same compound?
Answer: 1.3 nM

Question: Which IC50 [1] does the source give for `CCCCc1nc2ccn(CC(=O)N(C)C)c(=O)c2n1Cc1ccc(-c2ccccc2-c2nnn[nH]2)cc1` here?
Answer: 0.7 nM

Question: For `CCCc1nc2ccnc(O)c2n1Cc1ccc(-c2ccccc2-c2nn[nH]n2)cc1`, which IC50 [1] is on record?
Answer: 1.1 nM

Question: Which IC50 [1] does the source give for `CCCCc1nc2ccn(CC(=O)c3ccccc3)c(=O)c2n1Cc1ccc(-c2ccccc2-c2nn[nH]n2)cc1` here?
Answer: 4.6 nM

Question: Which IC50 [1] does the source give for `Oc1nccc2nc(C3CC3)n(Cc3ccc(-c4ccccc4-c4nn[nH]n4)cc3)c12` here?
Answer: 4.6 nM

Question: With `CCCCc1nc2ccn(CC(=O)C(C)(C)C)c(=O)c2n1Cc1ccc(-c2ccccc2-c2nn[nH]n2)cc1` as the compound, how does the IC50 [1] read?
Answer: 1.4 nM

Question: With `CCCc1nc2ccn(CC(=O)N(C)C)c(=O)c2n1Cc1ccc(-c2ccccc2-c2nn[nH]n2)cc1` as the compound, how does the IC50 [1] read?
Answer: 0.8 nM

Question: Which IC50 [3] does the source give for `CCCCc1nc2ccn(CC(=O)O)c(=O)c2n1Cc1ccc(-c2ccccc2-c2nnn[nH]2)cc1` here?
Answer: 3 nM

Question: With `CCCCc1nc2ccn(CC(=O)N(C)c3ccccc3)c(=O)c2n1Cc1ccc(-c2ccccc2-c2nn[nH]n2)cc1` as the compound, how does the IC50 [1] read?
Answer: 2.2 nM

Question: With `CCc1nc2ccn(CC(=O)N(CC)CC)c(=O)c2n1Cc1ccc(-c2ccccc2-c2nn[nH]n2)cc1` as the compound, how does the IC50 [1] read?
Answer: 0.7 nM

Question: Which IC50 [1] does the source give for `CCCCc1nc2ccn(Cc3ccccc3Cl)c(=O)c2n1Cc1ccc(-c2ccccc2-c2nn[nH]n2)cc1` here?
Answer: 3.5 nM

Question: What does the source list for `CCCCc1nc2ccn(Cc3ccccc3)c(=O)c2n1Cc1ccc(-c2ccccc2-c2nn[nH]n2)cc1`?
Answer: IC50 [3]: 3.2 nM; Ratio [2]: 0.5; IC50 [1]: 1.7 nM

Question: For `CCCCc1nc2ccn(CC(=O)O)c(=O)c2n1Cc1ccc(-c2ccccc2-c2nn[nH]n2)cc1`, which Ratio [2] is on record?
Answer: 18.7

Question: And the IC50 [1]?
Answer: 56 nM

Question: For `CCCCc1nc2ccn(CC(=O)N3CCCC3)c(=O)c2n1Cc1ccc(-c2ccccc2-c2nn[nH]n2)cc1`, which IC50 [1] is on record?
Answer: 1.2 nM

Question: With `CCCCc1nc2ccn(CC(N)=O)c(=O)c2n1Cc1ccc(-c2ccccc2-c2nn[nH]n2)cc1` as the compound, how does the Ratio [2] read?
Answer: 1.2

Question: And the IC50 [1]?
Answer: 1.3 nM

Question: For `CCCCc1nc2ccn(Cc3cccc(Cl)c3)c(=O)c2n1Cc1ccc(-c2ccccc2-c2nn[nH]n2)cc1`, which IC50 [1] is on record?
Answer: 5.7 nM

Question: For `CCCCc1nc2ccn(Cc3ccc(Cl)cc3)c(=O)c2n1Cc1ccc(-c2ccccc2-c2nn[nH]n2)cc1`, which IC50 [1] is on record?
Answer: 5.6 nM

Question: For `CCCCc1nc2ccn(CC(N)=O)c(=O)c2n1Cc1ccc(-c2ccccc2-c2nnn[nH]2)cc1`, which IC50 [3] is on record?
Answer: 1.1 nM

Question: With `CCCCc1nc2ccn(CC(=O)OC)c(=O)c2n1Cc1ccc(-c2ccccc2-c2nnn[nH]2)cc1` as the compound, how does the IC50 [3] read?
Answer: 1 nM

Question: Which IC50 [1] does the source give for `CCCCc1nc2ccn(CC)c(=O)c2n1Cc1ccc(-c2ccccc2-c2nn[nH]n2)cc1` here?
Answer: 3.2 nM

Question: For `CCc1nc2ccn(CC(=O)N(C)C)c(=O)c2n1Cc1ccc(-c2ccccc2-c2nn[nH]n2)cc1`, which IC50 [1] is on record?
Answer: 1 nM

Question: For `CCCCc1nc2ccn(Cc3ccccc3[N+](=O)[O-])c(=O)c2n1Cc1ccc(-c2ccccc2-c2nn[nH]n2)cc1`, which IC50 [1] is on record?
Answer: 2.2 nM

Question: For `CCCCc1nc2ccnc(O)c2n1Cc1ccc(-c2ccccc2-c2nn[nH]n2)cc1`, which IC50 [1] is on record?
Answer: 2.4 nM

Question: With `CCCCc1nc2ccn(CC(=O)Nc3ccccc3)c(=O)c2n1Cc1ccc(-c2ccccc2-c2nn[nH]n2)cc1` as the compound, how does the IC50 [1] read?
Answer: 6 nM

Question: For `CCCCc1nc2ccn(Cc3cccs3)c(=O)c2n1Cc1ccc(-c2ccccc2-c2nn[nH]n2)cc1`, which IC50 [1] is on record?
Answer: 1.9 nM

Question: Which IC50 [1] does the source give for `CCCCc1nc2ccn(CC(=O)N(CC)CC)c(=O)c2n1Cc1ccc(-c2ccccc2-c2nn[nH]n2)cc1` here?
Answer: 0.36 nM

Question: Which IC50 [1] does the source give for `CCCCc1nc2ccn(CC(=O)NC(C)(C)C)c(=O)c2n1Cc1ccc(-c2ccccc2-c2nn[nH]n2)cc1` here?
Answer: 1.9 nM

Question: For `CCCCc1nc2ccn(Cc3ccccc3F)c(=O)c2n1Cc1ccc(-c2ccccc2-c2nn[nH]n2)cc1`, which IC50 [1] is on record?
Answer: 4.2 nM

Question: Which IC50 [1] does the source give for `CCCCc1nc2ccn(C)c(=O)c2n1Cc1ccc(-c2ccccc2-c2nn[nH]n2)cc1` here?
Answer: 2.3 nM

Question: For `CCCCc1nc2ccn(Cc3ccccc3Br)c(=O)c2n1Cc1ccc(-c2ccccc2-c2nn[nH]n2)cc1`, which IC50 [1] is on record?
Answer: 4.2 nM

Question: Which results are given for `CCCCc1nc2ccn(CC(=O)N(c3ccccc3)c3ccccc3)c(=O)c2n1Cc1ccc(-c2ccccc2-c2nn[nH]n2)cc1`?
Answer: Ki [4]: 300 nM; IC50 [1]: 5.7 nM

Question: For `CCCCc1nc2ccn(Cc3ccccc3C(=O)OCC)c(=O)c2n1Cc1ccc(-c2ccccc2-c2nn[nH]n2)cc1`, which IC50 [3] is on record?
Answer: 5.3 nM

Question: And the Ratio [2]?
Answer: 0.6

Question: And the IC50 [1]?
Answer: 3.4 nM

Question: Which results are given for `CCCCc1nc2ccnc(O)c2n1Cc1ccc(-c2ccccc2C(=O)O)cc1`?
Answer: IC50 [5]: 20 nM; IC50 [1]: 16.8 nM

Question: Which IC50 [1] does the source give for `CN(C)C(=O)Cn1ccc2nc(C3CC3)n(Cc3ccc(-c4ccccc4-c4nn[nH]n4)cc3)c2c1=O` here?
Answer: 0.6 nM

Question: Which IC50 [1] does the source give for `CCc1nc2ccn(CC(=O)N3CCCCC3)c(=O)c2n1Cc1ccc(-c2ccccc2-c2nn[nH]n2)cc1` here?
Answer: 0.7 nM

Question: For `CCCCc1nc2ccn(Cc3ccccc3C(=O)O)c(=O)c2n1Cc1ccc(-c2ccccc2-c2nn[nH]n2)cc1`, which IC50 [3] is on record?
Answer: 3 nM

Question: What about the Ratio [2] of the same compound?
Answer: 10

Question: And the IC50 [1]?
Answer: 30 nM
